Assay results reported in ChEMBL document CHEMBL1949593, “Stilbene-chalcone hybrids: design, synthesis, and evaluation as a new class of antimalarial scaffolds that trigger cell death through stage specific apoptosis” (J Med Chem, 2012).
Values belong to the compound of their own block, whether it stands above or below them. Calls of active or inactive are those of the source. The rule behind the calls is not given here.

Legend:
Plasmodium falciparum [1] = test: Antimalarial activity against ring stage chloroquine-sensitive Plasmodium falciparum 3D7 infected in human O positive erythrocytes after 48 hrs by SYBR green 1 fluorescence assay; assay type: functional, organism-based; settings: 3D7, 48 h
How it was run: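 P. falciparum 3D7 in O+ human erythrocytes in complete RPMI with Albumax at 37 °C under 5% O2/5% CO2. Culture was sorbitol-synchronized to rings and plated at 2% hematocrit, 1% parasitemia. Drug range was 0–100 μM with 0.4% final DMSO, in triplicate. After 48 h, SYBR Green I fluorescence was read (ex 497/em 520 nm). IC50 was taken by visual matching of 50% growth inhibition.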

Plasmodium falciparum [2] = test: Antimalarial activity against ring stage chloroquine-resistant Plasmodium falciparum Dd2 infected in human O positive erythrocytes after 48 hrs by SYBR green 1 fluorescence assay; assay type: functional, organism-based; settings: Dd2, 48 h
How it was run: (§1)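 Ring-stage cultures were sorbitol-synchronized in O+ human erythrocytes in RPMI 1640 with 0.5% Albumax, hypoxanthine and gentamicin, then plated at 2% hematocrit and 1% parasitemia. Drugs were tested at 0–100 μM (final DMSO 0.4%) in triplicate for 48 h at 37 °C under 5% O2/5% CO2/90% N2. Read-out was SYBR Green I (ex 497/em 520 nm). IC50 was read visually as 50% growth inhibition, with chloroquine as control.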

Plasmodium falciparum [3] = test: Antimalarial activity against ring stage chloroquine-resistant Plasmodium falciparum INDO infected in human O positive erythrocytes after 48 hrs by SYBR green 1 fluorescence assay; assay type: functional, organism-based; how it was run: as §1
[4] = Resistance index, ratio of IC50 for ring stage chloroquine-resistant Plasmodium falciparum INDO to IC50 for ring stage chloroquine-sensitive Plasmodium falciparum 3D7; assay type: functional
[5] = Resistance index, ratio of IC50 for ring stage chloroquine-resistant Plasmodium falciparum Dd2 to IC50 for ring stage chloroquine-sensitive Plasmodium falciparum 3D7; assay type: functional
[6] = Therapeutic index, ratio of IC50 for human HeLa cells to IC50 for ring stage chloroquine-sensitive Plasmodium falciparum 3D7; assay type: cell-based; settings: read-out: Ratio IC50
How it was run: (§2)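 HeLa or L929 fibroblasts were seeded at 10^4 cells per well in RPMI with 10% FBS, left overnight, then exposed 24 h at 37 °C, 5% CO2. MTT was added for 3 h; formazan was dissolved in DMSO and read at 570 nm. IC50 came from dose–response curves. Index = IC50(mammalian)/IC50(Pf 3D7, SYBR Green assay).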

[7] = Therapeutic index, ratio of IC50 for […] cells to IC50 for ring stage chloroquine-sensitive Plasmodium falciparum 3D7; assay type: cell-based; settings: mouse, read-out: Ratio IC50; how it was run: as §2
[8] = Inhibition of Plasmodium falciparum falcipain-2 using benzyloxycarbonyl-Phe-Arg-7-amino-4-methyl coumarin hydrochloride as substrate preincubated for 10 mins prior substrate addition by fluorimetric assay
How it was run: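 Recombinant falcipain-2 (2 μg) was preincubated 10 min at room temperature with or without compound, in triplicate. Buffer was 100 mM sodium acetate pH 5.5 with 10 mM DTT and 1% final DMSO. Z-Phe-Arg-AMC was then added at 10 μM final. AMC release was read at ex 355/em 460 nm. IC50 was taken by visual matching of 50% inhibition.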

Plasmodium falciparum [9] = test: Antimalarial activity against chloroquine-sensitive Plasmodium falciparum 3D7 assessed as inhibition of schizonts growth at 6 uM treated for 8 hrs followed by washout measured after 48 hrs by Giemsa staining; assay type: functional, organism-based
How it was run: (§3)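 Highly synchronized 3D7 schizonts were exposed to drug for 8 h under normal culture conditions, alongside untreated controls. After a media wash, cultures were incubated for 48 h with or without drug. Giemsa-stained thin smears were examined microscopically for parasitemia and stage, and compared with control.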

Plasmodium falciparum [10] = test: Antimalarial activity against chloroquine-sensitive Plasmodium falciparum 3D7 assessed as merozoites egress at 6 uM treated for 8 hrs followed by washout measured after 48 hrs by Giemsa staining; assay type: functional, organism-based; how it was run: as §3
Plasmodium falciparum [11] = test: Inhibition of RBC invasion of chloroquine-sensitive Plasmodium falciparum 3D7 schizonts at 6 uM treated for 8 hrs followed by washout measured after 48 hrs by Giemsa staining; assay type: functional, organism-based; how it was run: as §3
Plasmodium falciparum [12] = test: Growth inhibition of ring stage chloroquine-sensitive Plasmodium falciparum 3D7 at 6 uM treated for 48 hrs followed by washout measured after 48 hrs by Giemsa staining; assay type: functional, organism-based
How it was run: (§4)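 Highly synchronized 3D7 cultures were exposed by stage: rings 48 h, trophozoites 24 h, schizonts 8 h. After a media wash, cultures grew 48 h in drug-free complete RPMI, in triplicate. Giemsa smears were read by counting 3000 cells per stage; pycnotic parasites were scored nonviable. Inhibition is percent of drug-free control.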

Plasmodium falciparum [13] = test: Growth inhibition of chloroquine-sensitive Plasmodium falciparum 3D7 trophozoites at 6 uM treated for 18 hrs followed by washout measured after 54 hrs by Giemsa staining; assay type: functional, organism-based
Plasmodium falciparum [14] = test: Induction of apoptosis in ring stage chloroquine-sensitive Plasmodium falciparum 3D7 assessed as nuclear condensation at 6 uM at 24 hrs by Giemsa staining; assay type: functional, organism-based
Plasmodium falciparum [15] = test: Induction of apoptosis in chloroquine-sensitive Plasmodium falciparum 3D7 trophozoites assessed as nuclear condensation at 6 uM at 24 hrs by Giemsa staining; assay type: functional, organism-based
Plasmodium falciparum [16] = test: Reduction in parasitemia of chloroquine-sensitive Plasmodium falciparum 3D7 trophozoites at 6 uM after 48 hrs by Giemsa staining; assay type: functional, organism-based
Plasmodium falciparum [17] = test: Reduction in parasitemia of ring stage chloroquine-sensitive Plasmodium falciparum 3D7 at 6 uM after 48 hrs by Giemsa staining; assay type: functional, organism-based
Plasmodium falciparum [18] = test: Induction of apoptosis in ring stage chloroquine-sensitive Plasmodium falciparum 3D7 assessed as chromatin fragmentation at 6 uM at 18 hrs by Hoechst 33342 staining; assay type: functional, organism-based
Plasmodium falciparum [19] = test: Induction of apoptosis in chloroquine-sensitive Plasmodium falciparum 3D7 trophozoites assessed as chromatin fragmentation at 6 uM at 18 hrs by Hoechst 33342 staining; assay type: functional, organism-based
How it was run: (§5)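 3D7 trophozoite cultures were treated 18 or 24 h, and ring cultures 24, 42 or 48 h. Parasites were stained with Hoechst 33342 for 10 min at room temperature, washed with PBS, and smeared. Condensed or fragmented chromatin (blue, 460 nm) was viewed by fluorescence microscopy.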

Plasmodium falciparum [20] = test: Induction of apoptosis in ring stage chloroquine-sensitive Plasmodium falciparum 3D7 assessed as chromatin condensation at 6 uM at 18 hrs by Hoechst 33342 staining; assay type: functional, organism-based
Plasmodium falciparum [21] = test: Induction of apoptosis in chloroquine-sensitive Plasmodium falciparum 3D7 trophozoites assessed as chromatin condensation at 6 uM at 18 hrs by Hoechst 33342 staining; assay type: functional, organism-based; how it was run: as §5
Plasmodium falciparum [22] = test: Induction of internucleosomal fragmentation in chloroquine-sensitive Plasmodium falciparum 3D7 trophozoites at 6 uM at 24 hrs by Hoechst 33342 staining; assay type: functional, organism-based; how it was run: as §5
Plasmodium falciparum [23] = test: Induction of internucleosomal fragmentation in ring stage chloroquine-sensitive Plasmodium falciparum 3D7 at 6 uM at 24 hrs by Hoechst 33342 staining; assay type: functional, organism-based; how it was run: as §5
Plasmodium falciparum [24] = test: Induction of apoptosis in ring stage chloroquine-sensitive Plasmodium falciparum 3D7 assessed as disruption of mitochondrial membrane potential at 6 uM by JC-1 staining; assay type: functional, organism-based
How it was run: (§6)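 3D7 ring cultures were treated 24, 42 or 48 h, and trophozoite cultures 18 or 24 h. Parasites were stained with JC-1 for 20 min at 37 °C and viewed as wet mounts by fluorescence microscopy. Red-orange aggregate signal (590 nm) indicates intact ΔΨm; green monomer signal (525 nm) indicates dissipation.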

Plasmodium falciparum [25] = test: Induction of apoptosis in chloroquine-sensitive Plasmodium falciparum 3D7 trophozoites assessed as disruption of mitochondrial membrane potential at 6 uM by JC-1 staining; assay type: functional, organism-based; how it was run: as §6
Plasmodium falciparum [26] = test: Growth inhibition of ring stage chloroquine-sensitive Plasmodium falciparum 3D7 at 6 uM treated for 48 hrs following washout incubated for 48 hrs in drug free medium by SYBR green 1-based fluorescence assay; assay type: functional, organism-based
How it was run: (§7)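 Stage-specific exposure of synchronized 3D7: rings 48 h, trophozoites 24 h, schizonts 8 h. Drug was removed by media wash and cultures grew 48 h drug-free, in a separate triplicate set. Growth was read by SYBR Green I fluorescence and expressed as percent inhibition relative to drug-free control.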

Plasmodium falciparum [27] = test: Growth inhibition of chloroquine-sensitive Plasmodium falciparum 3D7 trophozoites at 6 uM treated for 24 hrs following washout incubated for 48 hrs in drug free medium by Giemsa staining; assay type: functional, organism-based; how it was run: as §4
Plasmodium falciparum [28] = test: Growth inhibition of chloroquine-sensitive Plasmodium falciparum 3D7 trophozoites at 6 uM treated for 24 hrs following washout incubated for 48 hrs in drug free medium by SYBR green 1-based fluorescence assay; assay type: functional, organism-based; how it was run: as §7
Plasmodium falciparum [29] = test: Growth inhibition of chloroquine-sensitive Plasmodium falciparum 3D7 schizonts at 6 uM treated for 8 hrs following washout incubated for 48 hrs in drug free medium by Giemsa staining; assay type: functional, organism-based; how it was run: as §4
Plasmodium falciparum [30] = test: Growth inhibition of chloroquine-sensitive Plasmodium falciparum 3D7 schizonts at 6 uM treated for 8 hrs following washout incubated for 48 hrs in drug free medium by SYBR green 1-based fluorescence assay; assay type: functional, organism-based; how it was run: as §7

IC50 (Plasmodium falciparum [1]): > 100 µM
Compound: COc1cc(OC)c(OC)cc1/C=C/C(=O)c1ccc(/C=C/c2cc(OC)c(OS(=O)(=O)c3ccc(C)cc3)c(OC)c2)cc1

IC50 (Plasmodium falciparum [1]): 36.3 µM
Compound: O=C(/C=C/c1cccs1)c1ccc(/C=C/c2ccccc2)cc1

Compound: COc1cc(/C=C/c2ccc(C(=O)/C=C/c3cc(OC)c(OC)cc3OC)cc2)ccc1O
IC50 (Plasmodium falciparum [1]): 5.3 µM | IC50 (Plasmodium falciparum [2]): 3.71 µM | IC50 (Plasmodium falciparum [3]): 2.65 µM | Ratio IC50 [4]: 0.5 | Ratio IC50 [5]: 0.7 | selectivity ratio [6]: > 37.7 | selectivity ratio [7]: 4.7 | IC50 [8]: 23 µM

IC50 (Plasmodium falciparum [1]): 2.8 µM
Compound: COc1cc(OC)c(OC)cc1/C=C/C(=O)c1cccc(C(=O)/C=C/c2cc(OC)c(OC)cc2OC)c1

Compound: COc1cc(OC)c(OC)cc1/C=C/C(=O)c1ccc(/C=C/c2ccc(O)c(O)c2)cc1
IC50 (Plasmodium falciparum [1]): 4.2 µM | IC50 (Plasmodium falciparum [2]): 7.1 µM | IC50 (Plasmodium falciparum [3]): 4.6 µM | Ratio IC50 [4]: 1.1 | Ratio IC50 [5]: 1.7 | selectivity ratio [6]: > 23.8 | selectivity ratio [7]: 7.6 | IC50 [8]: 19 µM

Compound: COc1cc(OC)c(OC)cc1/C=C/C(=O)c1ccc(/C=C/c2cc(OC)c(OC)c(OC)c2)cc1
IC50 (Plasmodium falciparum [1]): 5.2 µM | IC50 (Plasmodium falciparum [2]): 2.6 µM | IC50 (Plasmodium falciparum [3]): 2.08 µM | Ratio IC50 [4]: 0.4 | Ratio IC50 [5]: 0.5 | selectivity ratio [6]: > 38.5 | selectivity ratio [7]: 29.8 | IC50 [8]: 20.5 µM

IC50 (Plasmodium falciparum [1]): 10 µM
Compound: COc1cc(OC)c(OC)cc1/C=C/C(=O)c1ccc(/C=C/c2ccc(O)cc2)cc1

IC50 (Plasmodium falciparum [1]): 29.5 µM
Compound: COc1ccc(/C=C/C(=O)c2ccc(/C=C/c3ccccc3)cc2)cc1OC

IC50 (Plasmodium falciparum [1]): 11 µM
Compound: COc1cc(/C=C/c2ccc(/C=C/c3cc(OC)c(O)c(OC)c3)cc2)cc(OC)c1O

IC50 (Plasmodium falciparum [1]): 34 µM
Compound: COc1ccc(/C=C/C(=O)c2ccc(/C=C/c3ccc(O)c(OC)c3)cc2)cc1

Compound: COc1cc(OC)c(OC)cc1/C=C/C(=O)c1ccc(/C=C/c2cc(OC)c(O)c(OC)c2)cc1
IC50 (Plasmodium falciparum [1]): 2.2 µM | IC50 (Plasmodium falciparum [2]): 6.4 µM | IC50 (Plasmodium falciparum [3]): 1.4 µM | Ratio IC50 [4]: 0.64 | Ratio IC50 [5]: 2.9 | selectivity ratio [6]: 42.3 | selectivity ratio [7]: 45.5 | IC50 [8]: 37.5 µM | growth inhibition (GI) (Plasmodium falciparum [9]): inactive | inhibition (Plasmodium falciparum [10]): inactive | inhibition (Plasmodium falciparum [11]): inactive | growth inhibition (GI) (Plasmodium falciparum [12]): Active | growth inhibition (GI) (Plasmodium falciparum [13]): Active | Activity (Plasmodium falciparum [14]): Active | Activity (Plasmodium falciparum [15]): Active | Activity (Plasmodium falciparum [16]): Active | Activity (Plasmodium falciparum [17]): Active | Activity (Plasmodium falciparum [18]): Active | Activity (Plasmodium falciparum [19]): Active | Activity (Plasmodium falciparum [20]): Active | Activity (Plasmodium falciparum [21]): Active | Activity (Plasmodium falciparum [22]): Active | Activity (Plasmodium falciparum [23]): inactive | Activity (Plasmodium falciparum [24]): Active | Activity (Plasmodium falciparum [25]): Active | growth inhibition (GI) (Plasmodium falciparum [26]): Active | growth inhibition (GI) (Plasmodium falciparum [27]): Active | growth inhibition (GI) (Plasmodium falciparum [28]): Active | growth inhibition (GI) (Plasmodium falciparum [29]): inactive | growth inhibition (GI) (Plasmodium falciparum [30]): inactive

IC50 (Plasmodium falciparum [1]): > 100 µM
Compound: COc1cc(OC)c(OC)cc1/C=C/C(=O)c1ccc(/C=C/c2ccc(Cl)cc2)cc1

IC50 (Plasmodium falciparum [1]): 66 µM
Compound: COc1ccc(C(=O)/C=C/c2ccc(/C=C/c3ccc(O)c(OC)c3)cc2)cc1
